Test results published in ChEMBL document CHEMBL4622869, “Discovery and structure-activity relationships study of positive allosteric modulators of the M3 muscarinic acetylcholine receptor” (Bioorg Med Chem, 2020).

Columns and labels:
[1] = molecular target: Muscarinic acetylcholine receptor M3 (Homo sapiens) (UniProt P20309); experiment: Positive allosteric modulation of recombinant human muscarinic acetylcholine receptor M3 expressed in CHOK1 cells assessed as increase in carbachol-induced intracellular calcium flux at 10 uM preincubated for 5 mins followed by carbachol addition by Fluo4-AM dye based FLIPR assay relative to carbachol; format: functional, cell-based; conditions: CHO-K1
Method in brief: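 CHO-K1 cells stably expressing human or rat M1–M5; M2 and M4 lines also co-express human Gα16. Cells loaded with 3.1 μM Fluo-4 AM in HBSS/20 mM HEPES pH 7.5/BSA/2.5 mM probenecid for ~2 h at room temperature. Test substance at 10 μM final, then carbachol (0.0024 nM–100 μM) ~5 min later; Ca2+ read by FLIPR Tetra. Fold shift = carbachol EC50 without / with test substance, from logistic fits.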

Thrombopoietin receptor = molecular target: T1, Thrombopoietin receptor (Homo sapiens, UniProt P40238); experiment: Agonist activity at recombinant human c-Mpl receptor transfected in BA/F3 cells assessed as increase in cell proliferation by cell counting analysis; format: cell-based; conditions: baf3
T1 sequence (P40238 whole entry): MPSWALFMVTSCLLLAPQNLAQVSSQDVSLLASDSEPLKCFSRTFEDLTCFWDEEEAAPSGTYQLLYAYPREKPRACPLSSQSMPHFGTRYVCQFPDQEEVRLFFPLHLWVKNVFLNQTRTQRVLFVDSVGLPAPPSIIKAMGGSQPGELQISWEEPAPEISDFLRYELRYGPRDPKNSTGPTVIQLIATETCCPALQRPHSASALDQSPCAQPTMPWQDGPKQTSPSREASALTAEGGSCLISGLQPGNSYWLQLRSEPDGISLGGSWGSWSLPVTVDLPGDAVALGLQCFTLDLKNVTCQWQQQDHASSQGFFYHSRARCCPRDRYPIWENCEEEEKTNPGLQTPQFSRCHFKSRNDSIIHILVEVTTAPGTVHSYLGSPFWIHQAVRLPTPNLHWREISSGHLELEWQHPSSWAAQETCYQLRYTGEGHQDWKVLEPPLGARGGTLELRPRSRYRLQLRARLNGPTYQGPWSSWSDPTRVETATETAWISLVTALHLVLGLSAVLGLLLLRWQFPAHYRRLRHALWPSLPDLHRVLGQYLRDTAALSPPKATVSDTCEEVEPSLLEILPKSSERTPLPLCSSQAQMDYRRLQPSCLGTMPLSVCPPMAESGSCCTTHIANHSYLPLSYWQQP
Method in brief: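 Ba/F3 cells stably transfected with human c-Mpl by electroporation with blasticidin selection. 1×10^4 cells/well in RPMI-1640 with 10% FBS, with test substance (100 nM to 10 μM final), overnight at 37°C in 5% CO2. Cell Counting Kit added for about 5 h, then A450 read. Scale: untreated wells 0%, reference c-Mpl agonist at 1 μM 100%. EC30 from logistic regression.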

Muscarinic acetylcholine receptor M3 (Homo sapiens), sequence (P20309 whole entry, looked up): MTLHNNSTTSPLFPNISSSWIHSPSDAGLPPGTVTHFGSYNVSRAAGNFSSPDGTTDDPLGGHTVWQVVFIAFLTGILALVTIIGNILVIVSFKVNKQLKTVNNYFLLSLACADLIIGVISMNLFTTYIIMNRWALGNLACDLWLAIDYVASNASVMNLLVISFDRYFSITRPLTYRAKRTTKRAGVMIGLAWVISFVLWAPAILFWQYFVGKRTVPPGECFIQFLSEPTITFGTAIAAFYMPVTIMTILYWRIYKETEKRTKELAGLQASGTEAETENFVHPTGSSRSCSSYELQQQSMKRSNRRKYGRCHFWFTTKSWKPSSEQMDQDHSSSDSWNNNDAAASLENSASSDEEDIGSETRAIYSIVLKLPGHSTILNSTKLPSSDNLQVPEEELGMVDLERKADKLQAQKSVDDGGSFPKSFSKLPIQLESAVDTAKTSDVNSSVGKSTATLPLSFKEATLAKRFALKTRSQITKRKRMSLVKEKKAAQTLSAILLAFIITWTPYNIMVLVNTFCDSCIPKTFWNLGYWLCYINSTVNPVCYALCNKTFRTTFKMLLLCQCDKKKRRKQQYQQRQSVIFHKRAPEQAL

Compound | fold change (FC) [1] | EC30 (Thrombopoietin receptor) [µM]
COC[C@@H]1CCCN1Cc1sc(NC(=O)c2cnc(N3CCC(C(=O)O)CC3)cn2)nc1-c1ccc(OC)c(C(F)(F)F)c1.Cl.Cl | 72 | > 10
COc1ccc(-c2nc(NC(=O)c3cnc(N4CCC(C(=O)O)CC4)cn3)sc2CN2CCCC(C)(C)C2)cc1C(F)(F)F.Cl.Cl | 238 | > 10
COc1ccc(-c2nc(NC(=O)c3cnc(N(C)CC(=O)O)cn3)sc2CN2CCCC(C)(C)C2)cc1C(F)(F)F | 137 | –
COc1ccc(-c2nc(NC(=O)c3ccc(O)cc3)sc2CN2CCCC(C)(C)C2)cc1C(F)(F)F | 8.9 | –
C[C@@H]1CCCN1Cc1sc(NC(=O)C2CCN(c3ccc(C(=O)O)cn3)CC2)nc1-c1cc(Cl)cs1 (racemic) | 2.8 | –
COCCN(Cc1sc(NC(=O)c2cnc(N3CCC(C(=O)O)CC3)cn2)nc1-c1ccc(OC)c(C(F)(F)F)c1)CC(C)C.Cl.Cl | 84 | > 10
COc1ccc(-c2nc(NC(=O)c3cnc(C(=O)O)cn3)sc2CN2CCCC(C)(C)C2)cc1C(F)(F)F | 39 | –
COc1ccc(-c2nc(NC(=O)c3cnc(NCC(=O)O)cn3)sc2CN2CCCC(C)(C)C2)cc1C(F)(F)F | 162 | –
C[C@@H]1CCCN1Cc1sc(NC(=O)c2cnc(N3CCC(C(=O)O)CC3)c(F)c2)nc1-c1cc(Cl)cs1.Cl.Cl | 132 | 0.0032
COc1ccc(-c2nc(NC(=O)c3cnc(N4CCC(C(=O)O)CC4)cn3)sc2CN2CCC[C@@H]2C)cc1C(F)(F)F.Cl.Cl | 25 | > 10
COc1ccc(-c2nc(NC(=O)c3cnc(N4CCC(C(=O)O)CC4)cn3)sc2CN2CCC[C@H]2C)cc1C(F)(F)F.Cl.Cl | 73 | > 10
C[C@@H]1CCCN1Cc1sc(NC(=O)c2cnc(N3CCC(C(=O)O)CC3)cn2)nc1-c1cc(Cl)cs1.Cl.Cl | 186 | 0.35
COc1ccc(-c2nc(NC(=O)c3cnc(OCC(=O)O)cn3)sc2CN2CCCC(C)(C)C2)cc1C(F)(F)F | 175 | –
COc1ccc(-c2nc(NC(=O)c3ccc(OCC(=O)O)cc3)sc2CN2CCCC(C)(C)C2)cc1C(F)(F)F | 204 | –
COc1ccc(-c2nc(NC(=O)c3cnc(N4CCC(C(=O)O)CC4)cn3)sc2CN2CCCC[C@H]2C)cc1C(F)(F)F.Cl.Cl | 94 | > 10
CCC[C@@H]1CCCN1Cc1sc(NC(=O)c2cnc(N3CCC(C(=O)O)CC3)cn2)nc1-c1ccc(OC)c(C(F)(F)F)c1.Cl.Cl | 128 | > 10
C[C@@H]1CCCN1Cc1sc(NC(=O)c2cnc(N3CCC(C(=O)O)CC3)cn2)nc1-c1ccc(Cl)c(C(F)(F)F)c1.Cl.Cl | 118 | 1.72
C[C@@H]1CCCN1Cc1sc(NC(=O)c2cnc(N3CCC(C(=O)O)CC3)nc2)nc1-c1cc(Cl)cs1 | 65 | –
C[C@@H]1CCCN1Cc1sc(NC(=O)c2cnc(N3CCC(C(=O)O)CC3)cn2)nc1-c1cc(Cl)cc(C(F)(F)F)c1.Cl.Cl | 168 | 0.15
